Measurements gathered from unrelated publications.
Lines come from different studies, so protocols differ.
Cell line: A549
Effect on: cell growth or viability

CC[C@@]1(OC(=O)[C@@H](N)CCSC)C(=O)OCc2c1cc1n(c2=O)Cc2cc3cc4c(cc3nc2-1)OCO4 — IC50 (MTT): 0.085 µM
CC1=C(O)C(=O)C=C2C1=CC=C1[C@@]2(C)CC[C@@]2(C)[C@@H]3C[C@](C)(C(=O)OCCCn4cc(C=O)c5ccccc54)CC[C@]3(C)CC[C@]12C — IC50 (MTT; 48 h): 7.83 µM
COc1cccc2c1C(=O)c1c(O)c3c(c(O)c1C2=O)C[C@@](O)(C(=O)CO)C[C@@H]3O[C@H]1C[C@H](N)[C@H](O[C@@H]2CCCCO2)[C@H](C)O1 — IC50 (MTT; 12 h): 5.8 µM
O=C(N/N=C1\C(=O)N(Cc2ccccc2)c2ccccc21)c1cc2ccccc2[nH]1 — IC50: 1.06 µM
CC[C@H](C)[C@H](N)C(=O)O[C@]1(CC)C(=O)OCc2c1cc1n(c2=O)Cc2cc3cc4c(cc3nc2-1)OCO4 — IC50 (MTT): 0.077 µM
O=C(N/N=C1\C(=O)N(Cc2ccccc2)c2ccc(Br)cc21)c1cc2ccccc2[nH]1 — IC50: 0.65 µM
COc1c2c(cc3c1OCO3)[C@]13C=C[C@H](OC)C[C@@H]1[N@](C2)C[C@H]3OC(=O)c1ccco1 — IC50 (WST-1): > 10 µM
N.N.[Cl][Pt][Cl] — IC50 (MTT; 48 h): 9.24 µM
Nc1cc(Cl)c(Cl)cc1N — IC50 (72 h): 120 µM
N.N.[Cl][Pt][Cl] — IC50 (MTT; 24 h): 5.35 µM
CC1=CC(=O)c2c(O)cccc2C1=O — IC50 (SRB): 2.82 µM
O=C(N/N=C1\C(=O)N(Cc2ccccc2)c2ccc(Cl)cc21)c1cc2ccccc2[nH]1 — IC50 (imaging; 48 h): 1.38 µM
CC[C@@]1(OC(=O)[C@@H](N)C(C)C)C(=O)OCc2c1cc1n(c2=O)Cc2cc3cc4c(cc3nc2-1)OCO4 — IC50 (MTT): 0.089 µM
O=C(N/N=C1\C(=O)N(Cc2ccc(Cl)cc2)c2ccccc21)c1cc2ccccc2[nH]1 — IC50: 1.05 µM
CC[C@@]1(OC(=O)C(C)c2cccc(C(=O)c3ccccc3)c2)C(=O)OCc2c1cc1n(c2=O)Cc2cc3cc4c(cc3nc2-1)OCO4 (some centres unmarked) — IC50 (MTT): 0.289 µM
N#Cc1ccc(CN2C(=O)/C(=N\NC(=O)c3cc4ccccc4[nH]3)c3ccccc32)cc1 — IC50: 2.13 µM
CC[C@@]1(OC(=O)[C@H](C)N)C(=O)OCc2c1cc1n(c2=O)Cc2cc3cc4c(cc3nc2-1)OCO4 — IC50 (MTT): 0.04 µM
COc1c2c(cc3c1OCO3)[C@]13C=C[C@H](OC)C[C@@H]1[N@](C2)C[C@H]3OC(=O)c1ccoc1 — IC50 (WST-1): > 10 µM
CCC1(OC(=O)C(C)c2ccc3cc(OC)ccc3c2)C(=O)OCc2c1cc1n(c2=O)Cc2cc3cc4c(cc3nc2-1)OCO4 (centres unmarked) — IC50 (MTT): 0.471 µM
N.N.[Cl][Pt][Cl] — IC50 (resazurin; 72 h): 3.4 µM
